Assay outcomes (PubChem BioAssay)
This is a sample that favours compounds with a hit; in the whole collection about 4.8% have one here.
T cruzi repl = T. cruzi replication inhibition; T. cruzi beta-gal in NIH3T3, luminescence, 90 h; inhibition, % (no concentration beside the values); 300,000 compounds, 1.4% hits;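 active means mean inhibition across valid replicates above about 55%, limit read from the data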;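 further: signal also drops with host cell toxicity which is not excluded here; higher percent means less beta-gal luminescence so fewer parasites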
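assay system = mouse NIH/3T3 fibroblasts infected with β-gal-expressing T. cruzi Tulahuen C4 | input = 5,000 NIH/3T3 host cells per well | buffer or medium = DMEM plus 2% FBS | timing = 3 h host attachment, then at least 90 h co-culture | measured by = GalScreen luminescence, 60 min | evaluation = luminescence reflecting intracellular parasite burden, expressed as percent inhibition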
GPR7 antagonist = human neuropeptides B/W receptor 1 antagonism; inhibition, % at 4.4 µM; AID 1861; P48145; 290,000 compounds, 1.1% hits; GPR7-expressing cells, fluorescence antagonist assay; in the data active means inhibition above about 16%, passing the limit was not always enough;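 further: cells stimulated with the agonist NPW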
Target sequence (P48145 whole entry, looked up): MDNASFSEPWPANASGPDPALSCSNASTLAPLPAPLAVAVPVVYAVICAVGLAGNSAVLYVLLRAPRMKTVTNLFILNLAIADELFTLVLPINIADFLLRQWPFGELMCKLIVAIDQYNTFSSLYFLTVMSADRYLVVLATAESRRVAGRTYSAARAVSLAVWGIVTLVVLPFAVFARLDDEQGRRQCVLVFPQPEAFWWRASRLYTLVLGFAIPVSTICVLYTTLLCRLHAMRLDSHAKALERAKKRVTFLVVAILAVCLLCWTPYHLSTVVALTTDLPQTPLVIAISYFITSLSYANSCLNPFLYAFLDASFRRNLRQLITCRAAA
697 NFkB inh = lowers PMA/ionomycin-induced NF-kB signal in 697 B cells; inhibition, % at 4 µM; 697 B-cell NF-kB luciferase reporter, 16 h; 330,000 compounds, 0.33% hits; in the data active means inhibition above about 35%
HSF1 inhib = HSF1 inhibition | AID 2098 | activity change, negative = inhibition, % at 7.5 µM (by protocol) | NIH3T3-HGL HSE-luciferase, MG132-induced, luminescence 8 h; hits give low values | 300,000 compounds, 0.77% hits;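 active means more than half of replicate wells show activity change below -50%, luminescence cut by over half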;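 further: luciferase reports HSF-1 transcriptional activity via heat shock element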
Jurkat NFkB inh = inhibitors of the PMA/ionomycin-induced NF-kB reporter in Jurkat cells. PMA/ionomycin-induced NF-kB luciferase reporter, luminescence. inhibition, % at 4 µM. AID 435003. 330,000 compounds, 0.53% hits; in the data active means inhibition above about 50%
HSF-1 act = increases HSF-1 driven luciferase reporter signal; NIH3T3-HGL HSF-1 luciferase reporter, MG132, 8 h; 100% = twice DMSO control signal; activation, % at 9 µM; 300,000 compounds, 1.7% hits; AID 504408;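 active means mean replicate activation of at least 50% with a set share of replicates each reaching 50%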
Jurkat NFkB conf = lowers PMA/ionomycin-induced NF-kB signal in Jurkat cells. shares compounds with Jurkat NFkB inh. Jurkat NF-kB luciferase, 16 h. inhibition, % at 4 µM. 2,700 compounds, 27% hits. AID 435020;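 active means inhibition reaching about 45% at 4 µM in either replicate, limit read from the data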
Large screens that a line does not name were inactive (follow-up assays come after a bar, where shown).

COc1ccc(S(=O)(=O)NCc2ccccn2)cc1NC(=O)c1ccccc1C	Jurkat NFkB inh 54.8 (no result: GPR7 antagonist) | Jurkat NFkB conf inactive
CCCC(=O)NC(c1ccc(OC)cc1)c1c(O)ccc2ccccc12 (stereo not given)	none
COc1ccc(CCC(=O)N/N=C\c2cccs2)cc1	none
Cc1ccc(O)c(NC(=O)CCC2CCCCC2)c1	Jurkat NFkB inh 64.4, HSF-1 act 151.4 | Jurkat NFkB conf inactive
Cc1ccc(C(=O)COC(=O)c2cccc([N+](=O)[O-])c2)s1	none (no result: T cruzi repl, GPR7 antagonist, HSF1 inhib, HSF-1 act)
Cc1ccc(C(=O)O/N=C(\N)c2ccccn2)c(C)c1	HSF1 inhib -89.1, Jurkat NFkB inh 76.2 | Jurkat NFkB conf 92.2
CCC(=O)NC(c1ccc(C)cc1)c1ccc2cccnc2c1O (stereo not given)	T cruzi repl 57.1, Jurkat NFkB inh 55.4 | Jurkat NFkB conf 75.6
CCc1ccc(NC(=O)C(=S)NC2CCCCC2)cc1	none | Jurkat NFkB conf inactive
Cc1nc(CSc2ccc(Cl)cc2)cc(N2CC(C)OC(C)C2)n1 (stereo not given)	none
O=C(COc1c(Cl)cc(Cl)cc1Cl)c1ccc(Cl)cc1	none
Cc1nn(CC(=O)OCC(=O)Nc2cccc(S(N)(=O)=O)c2)c(C)c1[N+](=O)[O-]	none (no result: T cruzi repl, GPR7 antagonist, HSF1 inhib, HSF-1 act)
CCOC(=O)c1sc(NC(=O)Nc2ccccc2)cc1C	HSF-1 act 82 | Jurkat NFkB conf inactive
CC1=CC2=NC(=O)/C(=C\c3cc(C)n(-c4cccc(Cl)c4)c3C)C(=N)N2O1	none
CCOC(=O)c1ccc2nc(Nc3nc4ccc(F)cc4s3)sc2c1	HSF1 inhib -80.0, Jurkat NFkB inh 55.6 | Jurkat NFkB conf 84.5
Cc1ccc(C)c(NC(=O)C(Sc2nc3ccccc3c(=O)n2CC(C)C)c2ccccc2)c1 (stereo not given)	Jurkat NFkB inh 65.0 | Jurkat NFkB conf inactive
CCO[C@@H]1OC(C(=O)NCc2nc3ccccc3[nH]2)=C[C@H](C(C)(C)C)[C@H]1CCCO	Jurkat NFkB inh 73 (no result: GPR7 antagonist) | Jurkat NFkB conf 55
O=C(Nc1cccc(F)c1)c1ccccc1	none
Cc1cc(NC(=O)CSc2nnc(Cc3cccn3C)n2CCc2ccccc2)no1	none (no result: T cruzi repl, HSF1 inhib, HSF-1 act)
CCc1ccc(CCC(=O)Nc2ncc(Cc3ccccc3Cl)s2)o1	Jurkat NFkB inh 66 | Jurkat NFkB conf inactive
COc1ccccc1-c1cc(C(=O)N2CCCC2)no1	none
CCOC(=O)c1c(/N=C/C2=C(O)CCCC2=O)sc2c1CCCC2	none
Cc1ccc(C(=O)N2CCCC(Nc3ccc(C(C)C)cc3)C2)cn1 (stereo not given)	none
CCOc1ccc(/C=C/C(O)=C2/C(=O)NC3(C)CC2c2ccccc2O3)cc1OC (stereo not given)	Jurkat NFkB inh 64 | Jurkat NFkB conf inactive
Nc1ccn(Cc2ccccc2)n1	none
CCN1CCN(S(=O)(=O)c2c[nH]c(C(=O)OC)c2)CC1	none
CCN1C(=O)/C(=C\c2nc3ccccc3c(=O)n2-c2ccccc2)c2ccccc21	none
FC(F)(F)c1cccc(NC(=S)NNC(=S)NCc2ccccc2)c1	none
COc1ccc(NC(=O)c2ccccc2OCc2c(C)noc2C)cc1OC	none
COc1cccc(-c2cc(=O)c3cc(NC(=O)c4ccccc4)ccc3[nH]2)c1	Jurkat NFkB inh 89.5 | Jurkat NFkB conf 51.8
Cc1ccc(C(=O)Nc2ccc3c(c2)OCCO3)cc1	none
c1cc2c3c(cccc3c1)C(N1CCCCC1)=N2	none
CCN(CC(=O)Nc1ccc2c(c1)OCCO2)C(=O)c1ccc(CS(C)(=O)=O)cc1	none (no result: T cruzi repl, GPR7 antagonist, HSF1 inhib, HSF-1 act)
COc1ccc(Cl)cc1NC(=O)CN(C)CC(=O)Nc1ccccc1N1CCOCC1	Jurkat NFkB inh 63 | Jurkat NFkB conf inactive
Cc1ccc2c(c1)C=CC(C)N2C(=O)c1ccccc1 (stereo not given)	none
COc1ccc(C(=O)/C=C/Nc2cccc(O)c2)cc1	none | Jurkat NFkB conf inactive
Cc1ccc(Nc2nnc(SCC(=O)NC3CC3)s2)cc1	none (no result: T cruzi repl, GPR7 antagonist, HSF1 inhib, HSF-1 act)
O=C(NCC1CCCCC1)c1cccc(-c2ccc(O)cc2)c1	none
COc1ccc2nc(Nc3ccccc3)sc2c1	HSF-1 act 67.6 | Jurkat NFkB conf inactive
COc1cccc(N2CCN(C(=O)c3ccc(CS(=O)c4ccccc4Cl)o3)CC2)c1 (stereo not given)	Jurkat NFkB inh 56 | Jurkat NFkB conf 53
CC(C)c1ccc(NC(=O)COC(=O)[C@@H]2CCCN2C(=O)c2cccs2)cc1	none (no result: T cruzi repl, GPR7 antagonist, HSF1 inhib, HSF-1 act)
Cc1nnc2nc(-c3ccccc3)nc(-c3ccccc3)n12	none
CCCN(CCC)S(=O)(=O)c1ccc(C(=O)OCCN2C(=O)c3cccc4c(N5CCOCC5)ccc(c34)C2=O)cc1	none
Cc1cc(Br)ccc1NC(=O)CNC(=O)CN1C(=O)NC2(CCCCCC2)C1=O	none
Cc1cc(C)nc(N/N=C/C=C/c2ccccc2)n1	none
Clc1ccc2c(c1)C(C1=NCCN1)c1ccccc1CS2 (stereo not given)	Jurkat NFkB inh 63 | Jurkat NFkB conf 43
CCCC(=O)NC(c1ccccc1Cl)c1ccc2cccnc2c1O (stereo not given)	Jurkat NFkB inh 62.9 | Jurkat NFkB conf 80.6
O=C(OCCN1C(=O)c2cccc3c(N4CCOCC4)ccc(c23)C1=O)c1ccc(Cl)cc1	Jurkat NFkB inh 64.3 | Jurkat NFkB conf inactive
O=C(/C=C/c1ccccc1)OCN1C(=O)c2ccccc2C1=O	none
COc1ccc(/C=N\NC(=O)c2ccccc2F)cc1COc1ccc(F)cc1F	Jurkat NFkB inh 61.2 | Jurkat NFkB conf inactive
O=C(Cc1ccccc1)Nc1ccccc1Oc1ccccc1	none
Cc1cnc(NC(=O)C2CC(=O)N(c3cccc(Cl)c3)C2)s1 (stereo not given)	Jurkat NFkB inh 75, HSF-1 act 77 | Jurkat NFkB conf 72
Cc1cc(NC(=O)CSc2nc3cc(Cl)ccc3o2)no1	none
CCCC(=O)NC(c1ccc(C(C)C)cc1)c1ccc2cccnc2c1O (stereo not given)	T cruzi repl 56.8, HSF1 inhib inconclusive, Jurkat NFkB inh 59.8 | Jurkat NFkB conf 80.9
COc1cc(-c2noc(C)c2/C=C/c2ccc(OC(C)=O)cc2)cc(OC)c1OC	Jurkat NFkB inh 68 | Jurkat NFkB conf 49
COc1ccc(C2CC(c3ccccc3C)n3nc(N)nc3N2)cc1 (stereo not given)	none
Cc1ccc(O)c(NC(=O)c2cc(-c3cccs3)on2)c1	Jurkat NFkB inh 88.2, HSF-1 act 74.9 | Jurkat NFkB conf inactive
Nc1c(C(=O)Nc2ccc3c(c2)OCCO3)nnn1Cc1ccc(Br)cc1	HSF-1 act 56.3 (no result: GPR7 antagonist) | Jurkat NFkB conf inactive
CCC1CCC(C(=O)NNC(=O)c2cc(-c3ccco3)[nH]n2)CC1 (stereo not given)	none
CC(=O)Nc1ccc(C(=O)Nc2nc(-c3ccccn3)cs2)cc1	none
C/C(=N\Nc1ccc2nncn2n1)c1ccccn1	T cruzi repl 63, Jurkat NFkB inh 55 | Jurkat NFkB conf inactive
N=c1n(CCN2CCOCC2)c2ccccc2n1CC(O)COc1ccccc1 (stereo not given)	none
